Experimental data: ChEMBL document CHEMBL2396629, “Synthesis and biological evaluation of 4,5-dihydro-1H-pyrazole derivatives as potential nNOS/iNOS selective inhibitors. Part 2: Influence of diverse substituents in both the phenyl moiety and the acyl group” (Bioorg Med Chem, 2013)

Tests used:
Nitric oxide synthase 1 [1] = target: T1, Nitric oxide synthase 1 (Homo sapiens, UniProt P29475); assay: Inhibition of recombinant nNOS (unknown origin) assessed as conversion of L-[3H]-arginine to L-[3H]-citrulline at 1 mM after 30 mins
In short: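 Recombinant nNOS (21.05 nmol/min/mg) in 25 mM Tris-HCl pH 7.6 with DTT, H4-biopterin, FAD, inosine, BSA, CaCl2, L-arginine and 50 nM L-[3H]-arginine. Compound at 1 mM; 37 °C, 30 min. Stopped with cold HEPES/EGTA/L-citrulline pH 5.5, Dowex-50W (Na+) separation, [3H]-citrulline by scintillation. NADPH-omitted blank subtracted. Mean of three experiments in triplicate.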

[2] = target: Nitric oxide synthase, inducible (Homo sapiens) (UniProt P35228); assay: Inhibition of recombinant iNOS (unknown origin) assessed as conversion of L-[3H]-arginine to L-[3H]-citrulline at 1 mM after 30 mins
In short: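 Recombinant iNOS was tested with each compound at 1 mM. Activity is expressed relative to control and reported as % inhibition. Each value is the mean of three experiments, each run in triplicate.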

Nitric oxide synthase 1 [3] = target: T1, Nitric oxide synthase 1; assay: Inhibition of recombinant nNOS (unknown origin) assessed as conversion of L-[3H]-arginine to L-[3H]-citrulline after 30 mins
In short: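 Bredt–Snyder radiometric citrulline assay using recombinant nNOS in 25 mM Tris-HCl pH 7.6 with DTT, H4-biopterin, FAD, inosine, BSA, 0.1 mM CaCl2, L-arginine and 50 nM L-[3H]-arginine. Incubated at 37 °C for 30 min, then Dowex-50W separation and scintillation counting. Blank without NADPH subtracted. IC50 given in mM.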

Nitric oxide synthase, inducible (Homo sapiens), sequence (P35228 whole entry): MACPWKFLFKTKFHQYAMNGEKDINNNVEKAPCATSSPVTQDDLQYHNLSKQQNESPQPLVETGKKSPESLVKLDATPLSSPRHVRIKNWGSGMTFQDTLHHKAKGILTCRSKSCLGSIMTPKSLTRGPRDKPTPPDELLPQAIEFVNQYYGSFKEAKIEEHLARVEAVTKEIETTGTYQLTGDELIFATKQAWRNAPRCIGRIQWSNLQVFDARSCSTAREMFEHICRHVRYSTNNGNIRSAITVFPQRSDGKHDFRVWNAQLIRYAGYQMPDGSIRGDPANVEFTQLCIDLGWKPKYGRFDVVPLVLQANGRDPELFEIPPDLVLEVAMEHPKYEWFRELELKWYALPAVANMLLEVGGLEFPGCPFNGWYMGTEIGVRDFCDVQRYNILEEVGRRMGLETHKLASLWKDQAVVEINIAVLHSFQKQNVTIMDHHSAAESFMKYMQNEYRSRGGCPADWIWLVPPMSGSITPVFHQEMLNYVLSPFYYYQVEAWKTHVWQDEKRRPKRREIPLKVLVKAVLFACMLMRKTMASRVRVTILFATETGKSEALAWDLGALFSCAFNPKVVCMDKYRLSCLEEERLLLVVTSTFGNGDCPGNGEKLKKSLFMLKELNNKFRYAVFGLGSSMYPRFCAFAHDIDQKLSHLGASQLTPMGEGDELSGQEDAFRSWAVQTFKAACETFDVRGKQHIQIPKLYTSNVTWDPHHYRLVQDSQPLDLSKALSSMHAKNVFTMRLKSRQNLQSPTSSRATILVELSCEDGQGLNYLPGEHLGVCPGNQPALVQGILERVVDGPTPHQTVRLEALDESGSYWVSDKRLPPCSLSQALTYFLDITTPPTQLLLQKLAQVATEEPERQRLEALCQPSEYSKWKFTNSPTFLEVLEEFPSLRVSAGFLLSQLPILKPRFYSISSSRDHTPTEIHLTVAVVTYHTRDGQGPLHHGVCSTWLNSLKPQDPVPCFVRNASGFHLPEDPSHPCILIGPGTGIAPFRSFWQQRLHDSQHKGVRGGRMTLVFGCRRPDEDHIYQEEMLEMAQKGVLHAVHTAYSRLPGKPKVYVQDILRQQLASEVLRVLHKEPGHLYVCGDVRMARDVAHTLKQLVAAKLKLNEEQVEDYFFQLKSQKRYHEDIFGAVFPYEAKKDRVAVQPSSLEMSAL
T1 sequence (P29475 whole entry): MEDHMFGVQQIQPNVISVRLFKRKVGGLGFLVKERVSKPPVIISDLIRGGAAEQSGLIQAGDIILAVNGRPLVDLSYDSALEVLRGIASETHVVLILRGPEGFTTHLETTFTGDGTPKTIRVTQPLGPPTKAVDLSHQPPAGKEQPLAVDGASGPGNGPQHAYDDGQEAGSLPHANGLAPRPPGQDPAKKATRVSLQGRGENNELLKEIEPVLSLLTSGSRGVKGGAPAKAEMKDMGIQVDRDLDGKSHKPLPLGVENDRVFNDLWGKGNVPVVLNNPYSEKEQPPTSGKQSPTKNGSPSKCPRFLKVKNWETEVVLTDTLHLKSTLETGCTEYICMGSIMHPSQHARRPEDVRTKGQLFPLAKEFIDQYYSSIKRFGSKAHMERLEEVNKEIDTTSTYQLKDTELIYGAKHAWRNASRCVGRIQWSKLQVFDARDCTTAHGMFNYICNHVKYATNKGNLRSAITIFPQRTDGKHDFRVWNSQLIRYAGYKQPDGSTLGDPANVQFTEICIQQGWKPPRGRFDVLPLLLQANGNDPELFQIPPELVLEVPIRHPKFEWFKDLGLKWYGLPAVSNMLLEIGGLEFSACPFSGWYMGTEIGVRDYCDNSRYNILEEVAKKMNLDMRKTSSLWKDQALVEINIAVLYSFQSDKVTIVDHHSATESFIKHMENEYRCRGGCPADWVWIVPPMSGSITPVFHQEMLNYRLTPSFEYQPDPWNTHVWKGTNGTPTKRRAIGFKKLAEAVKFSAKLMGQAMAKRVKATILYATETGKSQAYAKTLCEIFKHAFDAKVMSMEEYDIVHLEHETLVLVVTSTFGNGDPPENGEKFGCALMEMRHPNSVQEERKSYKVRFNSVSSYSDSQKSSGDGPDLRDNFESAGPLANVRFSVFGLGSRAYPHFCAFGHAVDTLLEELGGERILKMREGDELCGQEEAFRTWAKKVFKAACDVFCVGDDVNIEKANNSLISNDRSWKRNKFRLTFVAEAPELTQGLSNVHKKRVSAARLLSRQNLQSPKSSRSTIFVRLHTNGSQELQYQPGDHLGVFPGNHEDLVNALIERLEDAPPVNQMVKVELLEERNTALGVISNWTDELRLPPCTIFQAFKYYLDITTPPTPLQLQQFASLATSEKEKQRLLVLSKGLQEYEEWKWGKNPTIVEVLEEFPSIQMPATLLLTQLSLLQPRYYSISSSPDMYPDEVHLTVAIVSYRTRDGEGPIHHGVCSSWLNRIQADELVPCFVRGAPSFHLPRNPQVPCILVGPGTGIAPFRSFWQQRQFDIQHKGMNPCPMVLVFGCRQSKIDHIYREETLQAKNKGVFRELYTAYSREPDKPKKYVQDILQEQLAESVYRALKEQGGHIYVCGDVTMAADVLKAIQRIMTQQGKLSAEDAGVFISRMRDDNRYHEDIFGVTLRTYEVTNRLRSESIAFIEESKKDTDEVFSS

SMILES	inhibition (Nitric oxide synthase 1 [1])	inhibition [2]	IC50 (Nitric oxide synthase 1 [3])
COc1cc(N)c(C2=NN(C(=O)Cc3ccccc3)CC2)c(OC)c1OC	48.4%	23.4%	–
COc1cc(N)c(C2=NN(C(=O)CCc3ccccc3)CC2)cc1OC	55.3%	23.7%	880 µM
COc1cc(N)c(C2=NN(C(=O)c3ccccc3)CC2)cc1OC	25.1%	28.9%	–
CCCC(=O)N1CCC(c2cc(Cl)ccc2N)=N1	34.4%	0.29%	–
Nc1cc(Cl)c(Cl)cc1C1=NN(C(=O)Cc2ccccc2)CC1	21.6%	49.2%	–
Nc1ccc(Cl)cc1C1=NN(C(=O)CCc2ccccc2)CC1	32.4%	31.4%	–
COc1cc(N)c(C2=NN(C(=O)c3ccccc3)CC2)c(OC)c1OC	62.9%	8.14%	530 µM
COc1cc(N)c(C2=NN(C(=O)C3CC3)CC2)c(OC)c1OC	0.05%	30.1%	–
CCC(=O)N1CCC(c2cc(OC)ccc2N)=N1	53.3%	20.4%	–
CCCCC(=O)N1CCC(c2cc(OC)ccc2N)=N1	49.8%	0.18%	–
COc1ccc(N)c(C2=NN(C(=O)CCc3ccccc3)CC2)c1	25.9%	21.2%	–
COc1cc(N)c(C2=NN(C(=O)Cc3ccccc3)CC2)cc1OC	35.1%	21%	–
COc1cc(N)c(C2=NN(C(=O)CCc3ccccc3)CC2)c(OC)c1OC	82.5%	18.3%	400 µM
CCCC(=O)N1CCC(c2cc(OC)ccc2N)=N1	34.7%	13.1%	–
Nc1cc(Cl)c(Cl)cc1C1=NN(C(=O)CCc2ccccc2)CC1	2.97%	50.2%	–
COc1ccc(N)c(C2=NN(C(=O)Cc3ccccc3)CC2)c1	0.03%	15%	–
COc1ccc(N)c(C2=NN(C(C)=O)CC2)c1	38%	20.4%	–

The remaining lines, values ahead:

inhibition (Nitric oxide synthase 1 [1])	inhibition [2]	IC50 (Nitric oxide synthase 1 [3])	SMILES
62.2%	19.9%	–	COc1ccc(N)c(C2=NN(C(=O)C3CC3)CC2)c1
47.6%	1.03%	–	CC(=O)N1CCC(c2cc(Cl)ccc2N)=N1
46.1%	13.7%	–	CCC(=O)N1CCC(c2cc(Cl)ccc2N)=N1
38.3%	1.91%	–	COc1ccc(N)c(C2=NN(C(=O)C3CCC3)CC2)c1
18.2%	34.6%	–	Nc1ccc(Cl)cc1C1=NN(C(=O)Cc2ccccc2)CC1
61.1%	17%	–	Nc1ccc(Cl)cc1C1=NN(C(=O)c2ccccc2)CC1
49.9%	1.85%	–	COc1ccc(N)c(C2=NN(C(=O)C3CCCC3)CC2)c1
38.8%	14.8%	–	Nc1ccccc1C1=NN(C(=O)C2CC2)CC1
58.9%	12.2%	–	COc1ccc(N)c(C2=NN(C(=O)c3ccccc3)CC2)c1
70.2%	18.9%	–	Nc1ccc(Cl)cc1C1=NN(C(=O)C2CC2)CC1
19.6%	25.2%	–	COc1cc(N)c(C2=NN(C(=O)C3CC3)CC2)cc1OC
36.5%	6.88%	–	CCC(=O)N1CCC(c2ccccc2N)=N1
33.7%	7.73%	–	CC(=O)N1CCC(c2ccccc2N)=N1
7.36%	5.64%	–	Nc1ccccc1C1=NN(C(=O)CCc2ccccc2)CC1
52.4%	–	–	CCCC(=O)N1CCC(c2ccccc2N)=N1
50.5%	15.5%	–	Nc1cc(Cl)c(Cl)cc1C1=NN(C(=O)C2CC2)CC1
0.62%	36.1%	–	Nc1cc(Cl)c(Cl)cc1C1=NN(C(=O)c2ccccc2)CC1
57%	8.7%	–	Nc1ccccc1C1=NN(C(=O)c2ccccc2)CC1
62.2%	13.2%	–	COc1ccc(N)c(C2=NN(C(=O)C3CCCCC3)CC2)c1
2.68%	2.31%	–	Nc1ccccc1C1=NN(C(=O)Cc2ccccc2)CC1
